In brackets after ≈: the same amount, converted by molar mass. Activity calls are given as the source filed them. The rule behind the calls is not given here.
What was measured:
Enterococcus faecium [1] = experiment: Antimicrobial activity against Enterococcus faecium D63 by microdilution method; format: functional
Enterococcus faecium [2] = experiment: Antimicrobial activity against penicillin-resistant Enterococcus faecium D63r by microdilution method; format: functional
Enterococcus faecium [3] = experiment: Antimicrobial activity against penicillin-resistant Enterococcus faecium D63r assessed as bacterial killing at 4 times MIC by time kill curve method; format: functional, organism-based
Enterococcus faecium [4] = experiment: Antimicrobial activity against Enterococcus faecium D63 assessed as bacterial killing at 4 times MIC by time kill curve method; format: functional, organism-based
In short: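 Survivors counted at 0, 4 and 24 h of incubation at 37°C by plating serial dilutions (at least 10-fold, to limit carryover).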

[5] = Inhibition of PBP1 in penicillin-resistant Enterococcus faecium D63r membranes assessed as inhibition of fluorescent ampicillin binding after 20 mins at 37 degC
In short: (§1)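 Competition assay on purified membrane preparations (300 μg protein). Membranes preincubated 20 min at 37°C with increasing β-lactam concentrations, then 1 h at 37°C with saturating 25 μM fluorescent ampicillin. Proteins resolved by SDS-PAGE and fluorography. IC50 is the concentration inhibiting 50% of fluorescent ampicillin labelling relative to a drug-free control.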

[6] = Inhibition of PBP2 in penicillin-resistant Enterococcus faecium D63r membranes assessed as inhibition of fluorescent ampicillin binding after 20 mins at 37 degC; in short: as §1
[7] = Inhibition of PBP3 in penicillin-resistant Enterococcus faecium D63r membranes assessed as inhibition of fluorescent ampicillin binding after 20 mins at 37 degC; in short: as §1
[8] = Inhibition of PBP4 in penicillin-resistant Enterococcus faecium D63r membranes assessed as inhibition of fluorescent ampicillin binding after 20 mins at 37 degC; in short: as §1
[9] = Inhibition of PBP5 in penicillin-resistant Enterococcus faecium D63r membranes assessed as inhibition of fluorescent ampicillin binding after 20 mins at 37 degC; in short: as §1
[10] = Inhibition of PBP6 in penicillin-resistant Enterococcus faecium D63r membranes assessed as inhibition of fluorescent ampicillin binding after 20 mins at 37 degC; in short: as §1
[11] = Inhibition of PBP1 in wild type Enterococcus faecium D63 membranes assessed as inhibition of fluorescent ampicillin binding after 20 mins at 37 degC
[12] = Inhibition of PBP2 in wild type Enterococcus faecium D63 membranes assessed as inhibition of fluorescent ampicillin binding after 20 mins at 37 degC; in short: as §1
[13] = Inhibition of PBP3 in wild type Enterococcus faecium D63 membranes assessed as inhibition of fluorescent ampicillin binding after 20 mins at 37 degC
[14] = Inhibition of PBP4 in wild type Enterococcus faecium D63 membranes assessed as inhibition of fluorescent ampicillin binding after 20 mins at 37 degC
[15] = Inhibition of PBP5 in wild type Enterococcus faecium D63 membranes assessed as inhibition of fluorescent ampicillin binding after 20 mins at 37 degC; in short: as §1
[16] = Inhibition of PBP6 in wild type Enterococcus faecium D63 membranes assessed as inhibition of fluorescent ampicillin binding after 20 mins at 37 degC; in short: as §1
Enterococcus faecium [17] = experiment: Inhibition of Enterococcus faecium low-affinity PBP5fm assessed as rate constant for enzyme acylation by spectrophotometry
In short: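 Soluble PBP 5fm (N-terminal membrane anchor removed), overproduced and purified without molecular sieve step. β-lactam ring opening followed at 319 nm, 30°C, 10 mM phosphate pH 7.0, 10 μM enzyme, across drug concentrations. Pseudo-first-order ka fitted from absorbance traces. k+2/K taken from slope of ka versus concentration.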

Staphylococcus aureus = experiment: Inhibition of Staphylococcus aureus PBP2a assessed as rate constant for enzyme acylation by spectrophotometry

Row | SMILES | MIC (Enterococcus faecium [1]) [µg/mL] | MIC (Enterococcus faecium [2]) [µg/mL] | inhibition (Enterococcus faecium [3]) | inhibition (Enterococcus faecium [4]) | IC50 [5] [µg/mL] | IC50 [6] [µg/mL] | IC50 [7] [µg/mL] | IC50 [8] [µg/mL] | IC50 [9] [µg/mL] | IC50 [10] [µg/mL] | IC50 [11] [µg/mL] | IC50 [12] [µg/mL] | IC50 [13] [µg/mL] | IC50 [14] [µg/mL] | IC50 [15] [µg/mL] | IC50 [16] [µg/mL] | INH (Enterococcus faecium [17]) [M⁻¹ s⁻¹] | INH (Staphylococcus aureus) [M⁻¹ s⁻¹]
1 | CC1(C)S[C@@H]2[C@H](NC(=O)Cc3ccccc3)C(=O)N2[C@H]1C(=O)O [PENICILLIN G] | 5 (≈ 15 µM) | 70 (≈ 209 µM) | Active | Active | 1.6 (≈ 4.78 µM) | 0.06 (≈ 0.179 µM) | 0.6 (≈ 1.79 µM) | 8 (≈ 23.9 µM) | 55 (≈ 164 µM) | 2 (≈ 5.98 µM) | 0.9 (≈ 2.69 µM) | 0.1 (≈ 0.299 µM) | 1.3 (≈ 3.89 µM) | 10 (≈ 29.9 µM) | 75 (≈ 224 µM) | 1.5 (≈ 4.49 µM) | 15 | 
2 | CO/N=C(\C(=O)N[C@@H]1C(=O)N2C(C(=O)[O-])=C(C[N+]3(C)CCCC3)CS[C@H]12)c1csc(N)n1 |  | > 100 |  |  | 1.7 (≈ 3.54 µM) | 0.6 (≈ 1.25 µM) | 0.5 (≈ 1.04 µM) | > 200 | > 200 | > 50 |  |  |  |  |  |  |  | 
3 | Nc1nc(/C(=N/O)C(=O)N[C@@H]2C(=O)N3C(C(=O)O)=C(/C=C4\CCN([C@@H]5CCNC5)C4=O)CS[C@H]23)ns1 [CEFTOBIPROLE] | 2 (≈ 3.74 µM) | 8 (≈ 15 µM) | Active | Active | 0.7 (≈ 1.31 µM) | 0.2 (≈ 0.374 µM) | 0.5 (≈ 0.935 µM) | 1.8 (≈ 3.37 µM) | 1 (≈ 1.87 µM) |  | 0.6 (≈ 1.12 µM) | 0.2 (≈ 0.374 µM) | 0.6 (≈ 1.12 µM) | 1.5 (≈ 2.81 µM) | 0.7 (≈ 1.31 µM) | > 16 | 110 | 8900
4 | CC(C)(O/N=C(\C(=O)N[C@@H]1C(=O)N2C(C(=O)[O-])=C(C[n+]3ccccc3)CS[C@H]12)c1csc(N)n1)C(=O)O [CEFTAZIDIME] |  | > 100 |  |  | 0.9 (≈ 1.65 µM) | 0.5 (≈ 0.915 µM) | 0.04 (≈ 0.0732 µM) | > 200 | > 200 | > 50 |  |  |  |  |  |  |  | 
5 | CC1(C)S[C@@H]2[C@H](NC(=O)[C@H](N)c3ccccc3)C(=O)N2[C@H]1C(=O)O [AMPICILLIN] | 15 (≈ 42.9 µM) | 125 (≈ 358 µM) |  |  |  |  |  |  |  |  |  |  |  |  |  |  |  | 

Reference: ChEMBL document CHEMBL1240353 (Antimicrob Agents Chemother, 2010)
